Experiments:
[1] = molecular target: T1, Butyrylcholinesterase (Equus caballus, UniProt Q9N1N9); assay: Prodrug activation assessed as equine serum BChE-mediated 3,4-diaminopyridine release measured 3 hrs post enzymatic hydrolysis by reverse phase HPLC; settings: horse
Procedure, shortened: (§1)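 Prodrug at 500 µM was incubated with 1.0 U eel AChE or equine BChE in 100 mM sodium phosphate pH 8.0 for 3 h at 37°C. Reaction was quenched with glacial acetic acid. Released 3,4-DAP was measured by C18 reverse-phase HPLC (TFA water/acetonitrile gradient, 254 and 320 nm) and quantified from peak area against authentic standards.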

[2] = molecular target: T1, Butyrylcholinesterase; assay: Inhibition of equine serum BChE using butyrylthiocholine iodide as a substrate by spectrophotometric Ellman's assay
Procedure, shortened: (§2)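 Ellman method at 37°C in 100 mM sodium phosphate pH 8.0 with 360 µM DTNB. Substrate was 100 µM acetylthiocholine iodide for eel AChE or butyrylthiocholine iodide for equine BChE, each reconstituted in 1% gelatin buffer. Prodrug ranged 500 µM to 2 µM. Reaction started with 0.5 U enzyme; linear rates read at 412 nm. IC50 and Ki came from non-linear regression, with Ki from varied inhibitor and substrate concentrations.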

[3] = molecular target: T2, Acetylcholinesterase (Electrophorus electricus, UniProt O42275); assay: Prodrug activation assessed as Electrophorus electricus Type V-S acetylcholinesterase mediated 3,4-diaminopyridine release measured 3 hrs post enzymatic hydrolysis by reverse phase HPLC; procedure, shortened: as §1
[4] = molecular target: T2, Acetylcholinesterase; assay: Inhibition of Electrophorus electricus Type V-S acetylcholinesterase using […] as substrate by spectrophotometric Ellman's assay; procedure, shortened: as §2
[5] = system: Serum; assay: Half life mouse serum by reverse phase HPLC; format: ADME, cell-free
Procedure, shortened: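 15 µl of 10 mM prodrug stock went into 85 µL mouse serum from clotted blood, pre-warmed to 37°C. Samples were taken at 0–120 min and extracted with cold acetonitrile; proteins were removed by centrifugation. Breakdown product 3,4-DAP was followed by reverse-phase HPLC. Half-life was calculated from 1-hour endpoint samples.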

[6] = Half life in iv dosed mouse; format: ADME, organism-based; settings: in vivo

T2 sequence (O42275 whole entry): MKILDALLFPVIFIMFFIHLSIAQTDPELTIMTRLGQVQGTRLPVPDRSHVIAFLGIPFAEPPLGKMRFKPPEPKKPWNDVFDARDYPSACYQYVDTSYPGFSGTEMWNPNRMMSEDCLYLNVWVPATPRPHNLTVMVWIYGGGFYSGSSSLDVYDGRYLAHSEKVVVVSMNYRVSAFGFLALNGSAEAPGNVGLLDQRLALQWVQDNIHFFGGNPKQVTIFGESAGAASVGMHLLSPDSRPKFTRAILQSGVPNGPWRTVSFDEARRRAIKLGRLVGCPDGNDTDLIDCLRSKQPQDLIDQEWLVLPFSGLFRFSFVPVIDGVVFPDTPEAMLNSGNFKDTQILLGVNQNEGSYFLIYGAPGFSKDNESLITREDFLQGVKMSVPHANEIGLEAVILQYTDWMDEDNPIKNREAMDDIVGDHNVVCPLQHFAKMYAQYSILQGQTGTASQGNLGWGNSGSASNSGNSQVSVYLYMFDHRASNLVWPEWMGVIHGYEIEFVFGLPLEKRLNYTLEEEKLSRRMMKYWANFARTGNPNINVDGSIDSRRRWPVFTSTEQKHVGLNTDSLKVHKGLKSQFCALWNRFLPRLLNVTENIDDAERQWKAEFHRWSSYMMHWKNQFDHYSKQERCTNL
T1 sequence (Q9N1N9 whole entry): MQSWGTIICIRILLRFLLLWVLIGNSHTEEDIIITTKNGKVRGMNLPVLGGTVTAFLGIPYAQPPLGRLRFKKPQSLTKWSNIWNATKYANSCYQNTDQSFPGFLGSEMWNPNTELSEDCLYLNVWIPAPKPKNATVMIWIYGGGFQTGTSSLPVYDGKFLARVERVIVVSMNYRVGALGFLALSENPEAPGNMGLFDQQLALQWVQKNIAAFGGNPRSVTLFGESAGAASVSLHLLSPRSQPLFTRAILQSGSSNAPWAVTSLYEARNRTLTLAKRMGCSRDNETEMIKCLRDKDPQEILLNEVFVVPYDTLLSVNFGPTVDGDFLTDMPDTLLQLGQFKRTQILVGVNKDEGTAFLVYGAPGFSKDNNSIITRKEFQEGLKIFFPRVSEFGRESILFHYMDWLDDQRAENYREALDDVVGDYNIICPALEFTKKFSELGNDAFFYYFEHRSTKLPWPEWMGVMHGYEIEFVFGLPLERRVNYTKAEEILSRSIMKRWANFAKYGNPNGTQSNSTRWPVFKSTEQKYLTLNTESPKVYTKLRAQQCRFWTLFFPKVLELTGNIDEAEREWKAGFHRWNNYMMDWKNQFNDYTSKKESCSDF

Row | Compound | Drug metabolism [1] | IC50 [2] | Drug metabolism [3] | IC50 [4] | Ki [2] | Ki [4] | t1/2 [5] | half-life [6]
1 | Nc1cnccc1NC(=O)OCc1ccc(OC(=O)c2ccccc2)cc1 | 0 µM | 392 µM | 1 µM | 167 µM | – | – | – | –
2 | CCCC(=O)Oc1ccc(COC(=O)Nc2ccncc2N)cc1 | 71 µM | 111 µM | 10 µM | 48.8 µM | 14.4 µM | 12.1 µM | – | –
3 | COC(=O)Nc1cnccc1N | 0 µM | > 500 µM | 0 µM | > 500 µM | – | – | – | –
4 | CC(=O)Oc1ccc(COC(=O)Nc2ccncc2N)cc1 | 0 µM | 10.6 µM | 0 µM | 49.4 µM | 1.6 µM | 10.9 µM | – | –
5 | COC(=O)Nc1ccncc1NC(=O)OC | 0 µM | 417 µM | 0 µM | 36.3 µM | > 500 µM | > 500 µM | – | –
6 | COc1cccc(C(=O)Oc2ccc(COC(=O)Nc3ccncc3N)cc2)c1 | 0 µM | 61.7 µM | 2 µM | 163 µM | – | – | – | –
7 | Nc1cnccc1NC(=O)OCc1ccc(OC(=O)C2CCCC2)cc1 | 79 µM | 77.5 µM | 34 µM | 11.6 µM | 37.2 µM | 6.8 µM | – | –
8 | CC(C)C(=O)Oc1ccc(COC(=O)Nc2ccncc2N)cc1 | 82 µM | 122 µM | 105 µM | 8.5 µM | 42 µM | 3.9 µM | 1.9 min | –
9 | CC(C)C(=O)OCc1ccccc1COC(=O)Nc1ccncc1N | 5 µM | > 500 µM | 29 µM | 496 µM | – | – | – | –
10 | Nc1cncc(N)c1N | – | – | – | – | – | – | – | 18.6 min
11 | CC(=O)Nc1ccncc1NC(C)=O | 0 µM | 404 µM | 0 µM | 34.2 µM | – | – | – | –
12 | CC(C)CC(=O)Oc1ccc(COC(=O)Nc2ccncc2N)cc1 | 83 µM | 87.7 µM | 12 µM | 11.9 µM | 38.4 µM | 55.4 µM | – | –
13 | CC(C)OC(=O)CCC(=O)Nc1ccncc1N | 5.8 µM | 97.4 µM | 3.4 µM | 88.3 µM | 62 µM | 3.2 µM | 165 min | –
14 | Nc1cnccc1NC(=O)C1CCCC1 | 8 µM | > 500 µM | 4 µM | > 500 µM | – | – | – | –
15 | CC(=O)Nc1ccncc1N | 0 µM | > 500 µM | 0 µM | 61.3 µM | 173 µM | 32.5 µM | – | –
16 | COC(=O)Nc1ccncc1N | 0 µM | 491 µM | 0 µM | 45.6 µM | – | – | – | –
17 | C#CC[n+]1ccc(N)c(N)c1 | – | – | – | – | – | – | – | 72 min
18 | Nc1cnccc1NC(=O)c1ccccc1 | 0 µM | > 500 µM | 0 µM | > 500 µM | – | – | – | –
19 | Nc1cnccc1NC(=O)OCc1ccc(OC(=O)Cc2ccccc2)cc1 | 0 µM | 32.2 µM | 0 µM | 136 µM | 30.7 µM | – | – | –
20 | CC(C)C(=O)OCCOC(=O)Nc1ccncc1N | 4 µM | 61.9 µM | 0 µM | 25.9 µM | > 500 µM | > 500 µM | – | –
21 | CCC(=O)Oc1ccc(COC(=O)Nc2ccncc2N)cc1 | 82 µM | 129 µM | 145 µM | 5.2 µM | 25 µM | 5.7 µM | 1.2 min | –

— ChEMBL document CHEMBL1926528, “Formulating a new basis for the treatment against botulinum neurotoxin intoxication: 3,4-Diaminopyridine prodrug design and characterization” (Bioorg Med Chem, 2011)
